Data published in ChEMBL document CHEMBL1154674, “Synthesis and evaluation of three 18F-labeled aminophenylbenzothiazoles as amyloid imaging agents” (J Med Chem, 2009).

Assays:
Assay type in all cases: ADME, organism-based
[1] = Biodistribution in NMRI mouse spleen/pancreas at 3.7 MBq/mL, iv after 2 mins by gamma counting; settings: in vivo
Outline: (§1)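 Male NMRI mice (30-40 g) under isoflurane (1.5-2.5% in oxygen) got 0.1 mL of HPLC-purified tracer diluted with 0.9% NaCl to 3.7 MBq/mL (ethanol ≤10%) via tail vein. Mice were decapitated at 2 or 60 min p.i., and organs, blood and urine were weighed and γ-counted. Values are background-corrected %ID or %ID/g, with blood mass taken as 7% of body mass.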

[2] = Drug level in NMRI mouse cerebrum assessed as standard uptake value at 3.7 MBq/mL, iv after 2 mins by gamma counting; settings: in vivo
Outline: (§2)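 Male NMRI mice (30-40 g) were anaesthetised with isoflurane. Each received 0.1 mL of HPLC-purified tracer, diluted in 0.9% NaCl to 3.7 MBq/mL (ethanol ≤10%), via a tail vein. Mice were decapitated at 2 or 60 min. Organs were dissected, weighed and γ-counted with background correction. SUV = (organ cpm/organ weight)/(total recovered counts/body weight). Blood mass was taken as 7% of body mass.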

Heart [3] = test: Biodistribution in NMRI mouse heart at 3.7 MBq/mL, iv after 60 mins by gamma counting; settings: in vivo, 1 h; outline: as §1
Intestine [4] = test: Biodistribution in NMRI mouse intestine at 3.7 MBq/mL, iv after 2 mins by gamma counting; settings: in vivo; outline: as §1
[5] = Biodistribution in NMRI mouse cerebrum assessed per gram of tissue at 3.7 MBq/mL, iv after 60 mins by gamma counting; settings: in vivo, 1 h; outline: as §1
Blood [6] = test: Biodistribution in NMRI mouse blood at 3.7 MBq/mL, iv after 2 mins by gamma counting; settings: in vivo; outline: as §1
Lung [7] = test: Drug level in NMRI mouse lung assessed as standard uptake value at 3.7 MBq/mL, iv after 60 mins by gamma counting; settings: in vivo, 1 h; outline: as §2
Kidney [8] = test: Drug level in NMRI mouse kidney assessed as standard uptake value at 3.7 MBq/mL, iv after 60 mins by gamma counting; settings: in vivo, 1 h; outline: as §2
Kidney [9] = test: Biodistribution in NMRI mouse kidney assessed per gram of tissue at 3.7 MBq/mL, iv after 2 mins by gamma counting; settings: in vivo; outline: as §1
Blood [10] = test: Drug level in NMRI mouse blood assessed as standard uptake value at 3.7 MBq/mL, iv after 2 mins by gamma counting; settings: in vivo; outline: as §2
Liver [11] = test: Biodistribution in NMRI mouse liver at 3.7 MBq/mL, iv after 2 mins by gamma counting; settings: in vivo; outline: as §1
[12] = Biodistribution in NMRI mouse urine at 3.7 MBq/mL, iv after 2 mins by gamma counting; settings: in vivo; outline: as §1
Heart [13] = test: Biodistribution in NMRI mouse heart assessed per gram of tissue at 3.7 MBq/mL, iv after 60 mins by gamma counting; settings: in vivo, 1 h; outline: as §1
Liver [14] = test: Biodistribution in NMRI mouse liver at 3.7 MBq/mL, iv after 60 mins by gamma counting; settings: in vivo, 1 h; outline: as §1
Kidney [15] = test: Biodistribution in NMRI mouse kidney assessed per gram of tissue at 3.7 MBq/mL, iv after 60 mins by gamma counting; settings: in vivo, 1 h; outline: as §1
Blood [16] = test: Drug level in NMRI mouse blood assessed as standard uptake value at 3.7 MBq/mL, iv after 60 mins by gamma counting; settings: in vivo, 1 h; outline: as §2
Kidney [17] = test: Drug level in NMRI mouse kidney assessed as standard uptake value at 3.7 MBq/mL, iv after 2 mins by gamma counting; settings: in vivo; outline: as §2
Stomach [18] = test: Biodistribution in NMRI mouse stomach at 3.7 MBq/mL, iv after 2 mins by gamma counting; settings: in vivo; outline: as §1
Kidney [19] = test: Biodistribution in NMRI mouse kidney at 3.7 MBq/mL, iv after 60 mins by gamma counting; settings: in vivo, 1 h; outline: as §1
Blood [20] = test: Biodistribution in NMRI mouse blood at 3.7 MBq/mL, iv after 60 mins by gamma counting; settings: in vivo, 1 h; outline: as §1
Lung [21] = test: Biodistribution in NMRI mouse lung assessed per gram of tissue at 3.7 MBq/mL, iv after 2 mins by gamma counting; settings: in vivo; outline: as §1
Kidney [22] = test: Biodistribution in NMRI mouse kidney at 3.7 MBq/mL, iv after 2 mins by gamma counting; settings: in vivo; outline: as §1
Cerebellum [23] = test: Drug level in NMRI mouse cerebellum assessed as standard uptake value at 3.7 MBq/mL, iv after 60 mins by gamma counting; settings: in vivo, 1 h; outline: as §2
Lung [24] = test: Drug level in NMRI mouse lung assessed as standard uptake value at 3.7 MBq/mL, iv after 2 mins by gamma counting; settings: in vivo; outline: as §2
Heart [25] = test: Biodistribution in NMRI mouse heart assessed per gram of tissue at 3.7 MBq/mL, iv after 2 mins by gamma counting; settings: in vivo; outline: as §1
Intestine [26] = test: Biodistribution in NMRI mouse intestine at 3.7 MBq/mL, iv after 60 mins by gamma counting; settings: in vivo, 1 h; outline: as §1
Cerebellum [27] = test: Biodistribution in NMRI mouse cerebellum at 3.7 MBq/mL, iv after 2 mins by gamma counting; settings: in vivo; outline: as §1
[28] = Biodistribution in NMRI mouse spleen/pancreas assessed per gram of tissue at 3.7 MBq/mL, iv after 60 mins by gamma counting; settings: in vivo, 1 h; outline: as §1
[29] = Biodistribution in NMRI mouse spleen/pancreas assessed per gram of tissue at 3.7 MBq/mL, iv after 2 mins by gamma counting; settings: in vivo; outline: as §1
Cerebellum [30] = test: Drug level in NMRI mouse cerebellum assessed as standard uptake value at 3.7 MBq/mL, iv after 2 mins by gamma counting; settings: in vivo; outline: as §2
Cerebellum [31] = test: Biodistribution in NMRI mouse cerebellum assessed per gram of tissue at 3.7 MBq/mL, iv after 2 mins by gamma counting; settings: in vivo; outline: as §1
[32] = Drug level in NMRI mouse spleen/pancreas assessed as standard uptake value at 3.7 MBq/mL, iv after 2 mins by gamma counting; settings: in vivo; outline: as §2
[33] = Biodistribution in NMRI mouse spleen/pancreas at 3.7 MBq/mL, iv after 60 mins by gamma counting; settings: in vivo, 1 h; outline: as §1
Heart [34] = test: Drug level in NMRI mouse heart assessed as standard uptake value at 3.7 MBq/mL, iv after 60 mins by gamma counting; settings: in vivo, 1 h; outline: as §2
Liver [35] = test: Drug level in NMRI mouse liver assessed as standard uptake value at 3.7 MBq/mL, iv after 60 mins by gamma counting; settings: in vivo, 1 h; outline: as §2
Cerebellum [36] = test: Biodistribution in NMRI mouse cerebellum at 3.7 MBq/mL, iv after 60 mins by gamma counting; settings: in vivo, 1 h; outline: as §1
Lung [37] = test: Biodistribution in NMRI mouse lung at 3.7 MBq/mL, iv after 60 mins by gamma counting; settings: in vivo, 1 h; outline: as §1
[38] = Drug level in NMRI mouse cerebrum assessed as standard uptake value at 3.7 MBq/mL, iv after 60 mins by gamma counting; settings: in vivo, 1 h; outline: as §2
Lung [39] = test: Biodistribution in NMRI mouse lung assessed per gram of tissue at 3.7 MBq/mL, iv after 60 mins by gamma counting; settings: in vivo, 1 h; outline: as §1
Cerebellum [40] = test: Biodistribution in NMRI mouse cerebellum assessed per gram of tissue at 3.7 MBq/mL, iv after 60 mins by gamma counting; settings: in vivo, 1 h; outline: as §1
Heart [41] = test: Drug level in NMRI mouse heart assessed as standard uptake value at 3.7 MBq/mL, iv after 2 mins by gamma counting; settings: in vivo; outline: as §2
[42] = Drug level in NMRI mouse spleen/pancreas assessed as standard uptake value at 3.7 MBq/mL, iv after 60 mins by gamma counting; settings: in vivo, 1 h; outline: as §2
Liver [43] = test: Drug level in NMRI mouse liver assessed as standard uptake value at 3.7 MBq/mL, iv after 2 mins by gamma counting; settings: in vivo; outline: as §2
Lung [44] = test: Biodistribution in NMRI mouse lung at 3.7 MBq/mL, iv after 2 mins by gamma counting; settings: in vivo; outline: as §1
Liver [45] = test: Biodistribution in NMRI mouse liver assessed per gram of tissue at 3.7 MBq/mL, iv after 2 mins by gamma counting; settings: in vivo
[46] = Biodistribution in NMRI mouse urine at 3.7 MBq/mL, iv after 60 mins by gamma counting; settings: in vivo, 1 h; outline: as §1
Blood [47] = test: Biodistribution in NMRI mouse blood assessed per gram of tissue at 3.7 MBq/mL, iv after 60 mins by gamma counting; settings: in vivo, 1 h; outline: as §1
Liver [48] = test: Biodistribution in NMRI mouse liver assessed per gram of tissue at 3.7 MBq/mL, iv after 60 mins by gamma counting; settings: in vivo, 1 h; outline: as §1
[49] = Biodistribution in NMRI mouse cerebrum at 3.7 MBq/mL, iv after 2 mins by gamma counting; settings: in vivo; outline: as §1
Heart [50] = test: Biodistribution in NMRI mouse heart at 3.7 MBq/mL, iv after 2 mins by gamma counting; settings: in vivo; outline: as §1
[51] = Biodistribution in NMRI mouse cerebrum at 3.7 MBq/mL, iv after 60 mins by gamma counting; settings: in vivo, 1 h; outline: as §1
[52] = Biodistribution in NMRI mouse cerebrum assessed per gram of tissue at 3.7 MBq/mL, iv after 2 mins by gamma counting; settings: in vivo; outline: as §1
Stomach [53] = test: Biodistribution in NMRI mouse stomach at 3.7 MBq/mL, iv after 60 mins by gamma counting; settings: in vivo, 1 h; outline: as §1
Blood [54] = test: Biodistribution in NMRI mouse blood assessed per gram of tissue at 3.7 MBq/mL, iv after 2 mins by gamma counting; settings: in vivo; outline: as §1

Drug uptake [1]: 1.3%
SUV [2]: 1.97
Drug uptake (Heart [3]): 0.1%
Drug uptake (Intestine [4]): 8.9%
Drug uptake [5]: 0.27%
Drug uptake (Blood [6]): 5.7%
SUV (Lung [7]): 0.5
SUV (Kidney [8]): 1.4
Drug uptake (Kidney [9]): 9.3%
SUV (Blood [10]): 0.8
Drug uptake (Liver [11]): 24.8%
Drug uptake [12]: 0.2%
Drug uptake (Heart [13]): 0.5%
Drug uptake (Liver [14]): 51.8%
Drug uptake (Kidney [15]): 3.6%
SUV (Blood [16]): 0.4
SUV (Kidney [17]): 3.4
Drug uptake (Stomach [18]): 1.3%
Drug uptake (Kidney [19]): 2.3%
Drug uptake (Blood [20]): 2.8%
Drug uptake (Lung [21]): 14.4%
Drug uptake (Kidney [22]): 5.8%
SUV (Cerebellum [23]): 0.15
SUV (Lung [24]): 5.3
Drug uptake (Heart [25]): 5.4%
Drug uptake (Intestine [26]): 19.3%
Drug uptake (Cerebellum [27]): 0.42%
Drug uptake [28]: 0.4%
Drug uptake [29]: 4%
SUV (Cerebellum [30]): 2.21
Drug uptake (Cerebellum [31]): 5.99%
SUV [32]: 1.5
Drug uptake [33]: 0.1%
SUV (Heart [34]): 0.2
SUV (Liver [35]): 9.2
Drug uptake (Cerebellum [36]): 0.04%
Drug uptake (Lung [37]): 0.3%
SUV [38]: 0.1
Drug uptake (Lung [39]): 1.3%
Drug uptake (Cerebellum [40]): 0.39%
SUV (Heart [41]): 2
SUV [42]: 0.2
SUV (Liver [43]): 4.5
Drug uptake (Lung [44]): 3.6%
Drug uptake (Liver [45]): 12%
Drug uptake [46]: 3.3%
Drug uptake (Blood [47]): 1.1%
Drug uptake (Liver [48]): 24.6%
Drug uptake [49]: 1.62%
Drug uptake (Heart [50]): 0.9%
Drug uptake [51]: 0.07%
Drug uptake [52]: 5.33%
Drug uptake (Stomach [53]): 1.1%
Drug uptake (Blood [54]): 2.2%
SMILES: Cc1ccc2nc(-c3ccc([18F])cc3)sc2c1
